Where only a bound is given, the exact number is not on record here.

Data on 29 compounds can be found in ChEMBL document CHEMBL3769325, “Exploration of 2-benzylbenzimidazole scaffold as novel inhibitor of NF-κB” (Bioorg Med Chem, 2016).

The first experiment has as its system RAW264.7. Nature of the experiment: Inhibition of LPS induced NF-kappa-B transcriptional activity in mouse RAW264.7 cells at 30 uM after 20 hrs by SEAP reporter assay. Format: cell-based.
Conditions: not given
Put shortly: (§1)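 RAW 264.7 cells stably transfected with an NF-κB-driven SEAP reporter, stimulated with LPS. Culture supernatants were heated to 65 °C for 5 min, then reacted in the dark with 4-methylumbelliferyl phosphate (500). SEAP activity was read as RFU at ex 360/em 450 nm. Results are given as IC50 or as % inhibition at 30, from three independent experiments, each averaged from triplicates.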
Usually inhibition stands for the drop in the measured response relative to a control, in per cent. The compound `Oc1ccc(Cc2nc3ccccc3[nH]2)cc1` gave an inhibition of 75%.
Take `COc1ccc(CCc2nc3ccccc3[nH]2)cc1`: the inhibition is 50%.
As for `Clc1ccc(Cc2nc3ccccc3[nH]2)cc1Cl`, the inhibition worked out at 63%.
On the same count and under the same terms, the figure for `Clc1ccc2[nH]c(Cc3ccccc3)nc2c1` is 31%; for `COc1ccccc1Cc1nc2ccccc2[nH]1` it is 85%; for `Nc1ccc(Cc2nc3ccccc3[nH]2)cc1` it is 40%.
The same measure, in the same setting: the figure for `Clc1ccccc1Cc1nc2ccccc2[nH]1` is 33%; for `Clc1ccc(Cc2nc3cc(Cl)ccc3[nH]2)cc1` it is 76%.
On the same count and under the same terms, the figure for `c1ccc(Cc2nc3ccccc3o2)cc1` is 33%; for `Cc1ccc(Cc2nc3ccccc3[nH]2)cc1` it is 60%; for `COc1ccc(Cc2nc3cc(Cl)ccc3[nH]2)cc1` it is 66%.
The compound `Oc1ccc(Cc2nc3ccccc3[nH]2)cc1O` showed an inhibition of 75%.
On the same count and under the same terms, for `Clc1ccc(Cc2nc3ccccc3[nH]2)cc1` the value was 85%; for `COc1ccc(Cc2nc3cc(OC)ccc3[nH]2)cc1`, 61%; for `c1ccc(Cc2nc3ccccc3[nH]2)cc1` [BENDAZOL], 43%.
Same read-out and setting: for `COc1ccc(-c2nc3ccccc3[nH]2)cc1` the value was 22%.
The compound `Clc1cccc(Cc2nc3ccccc3[nH]2)c1` registered an inhibition of 66%.
Same read-out and setting: for `CS(=O)(=O)c1ccc(Cc2nc3ccccc3[nH]2)cc1` the value was 43%; for `COc1ccc(Cc2nc3ccccc3s2)cc1`, 67%; for `COc1cc(Cc2nc3ccccc3[nH]2)cc(OC)c1OC`, 32%.
On the same count and under the same terms, for `Clc1ccc(-c2nc3ccccc3[nH]2)cc1` the value was 12%; for `c1ccc(-c2nc3ccccc3[nH]2)cc1`, 22%.
The compound `COc1ccc2[nH]c(Cc3ccccc3)nc2c1` displayed an inhibition of 45%.
Same read-out and setting: the figure for `O=[N+]([O-])c1ccc(Cc2nc3ccccc3[nH]2)cc1` is 64%; for `FC(F)(F)c1ccc(Cc2nc3ccccc3[nH]2)cc1` it is 55%.
In turn, `COc1ccc(Cc2nc3ccccc3o2)cc1` showed an inhibition of 42%.
Still for that read-out and setting: for `COc1ccc(Cc2nc3ccccc3[nH]2)cc1` the value was 90%; for `COc1ccc(Cc2nc3ccccc3[nH]2)cc1OC`, 32%.

Test system in another experiment: not listed separately
In words: Inhibition of LPS induced NF-kappa-B transcriptional activity in mouse RAW264.7 cells after 20 hrs by SEAP reporter assay. It counts as cell-based. The settings on record: RAW264.7, 20 h. Summed up:
as §1
Background: Reporter assays use an easily measured gene product as a stand-in for the process of interest.
By IC50 is commonly meant the concentration at which inhibition is half-maximal. A low value points to inhibition by little substance. In the case of `Oc1ccc(Cc2nc3ccccc3[nH]2)cc1`, half-maximal inhibition (IC50) required 6 µM.
`COc1ccc(CCc2nc3ccccc3[nH]2)cc1`: the IC50 is > 30 µM.
Same read-out and setting: the figure for `Clc1ccc(Cc2nc3ccccc3[nH]2)cc1Cl` is 15 µM; for `Clc1ccc2[nH]c(Cc3ccccc3)nc2c1` it is > 30 µM.
The same measure, in the same setting: the figure for `COc1ccccc1Cc1nc2ccccc2[nH]1` is 2.4 µM; for `Nc1ccc(Cc2nc3ccccc3[nH]2)cc1` it is > 30 µM.
On the same count and under the same terms, the figure for `Clc1ccccc1Cc1nc2ccccc2[nH]1` is > 30 µM.
In turn, `Clc1ccc(Cc2nc3cc(Cl)ccc3[nH]2)cc1` registered an IC50 of 5 µM.
The same measure, in the same setting: the figure for `c1ccc(Cc2nc3ccccc3o2)cc1` is > 30 µM.
The compound `Cc1ccc(Cc2nc3ccccc3[nH]2)cc1` had an IC50 of 19 µM.
Still for that read-out and setting: for `COc1ccc(Cc2nc3cc(Cl)ccc3[nH]2)cc1` the value was 10 µM; for `Oc1ccc(Cc2nc3ccccc3[nH]2)cc1O`, 6 µM; for `CC(C)CCOc1cccc(O)c1C(=O)/C=C/c1ccc(O)cc1`, 10 µM.
Compound `Clc1ccc(Cc2nc3ccccc3[nH]2)cc1` showed an IC50 of 2.4 µM.
Take `COc1ccc(Cc2nc3cc(OC)ccc3[nH]2)cc1`: the IC50 was > 30 µM.
For the compound `c1ccc(Cc2nc3ccccc3[nH]2)cc1` [BENDAZOL], the IC50 amounted to 18.4 µM.
Take `COc1ccc(-c2nc3ccccc3[nH]2)cc1`: the 50% inhibitory concentration (IC50) was > 30 µM.
The same measure, in the same setting: the figure for `Clc1cccc(Cc2nc3ccccc3[nH]2)c1` is 10 µM; for `CS(=O)(=O)c1ccc(Cc2nc3ccccc3[nH]2)cc1` it is 28 µM; for `COc1ccc(Cc2nc3ccccc3s2)cc1` it is 9 µM.
Still for that read-out and setting: for `COc1cc(Cc2nc3ccccc3[nH]2)cc(OC)c1OC` the value was > 30 µM.
On to `Clc1ccc(-c2nc3ccccc3[nH]2)cc1`, for which the IC50 was > 30 µM.
The same measure, in the same setting: for `c1ccc(-c2nc3ccccc3[nH]2)cc1` the value was > 30 µM; for `COc1ccc2[nH]c(Cc3ccccc3)nc2c1`, 18 µM; for `O=[N+]([O-])c1ccc(Cc2nc3ccccc3[nH]2)cc1`, 12 µM.
On the same count and under the same terms, the figure for `FC(F)(F)c1ccc(Cc2nc3ccccc3[nH]2)cc1` is 16.4 µM; for `COc1ccc(Cc2nc3ccccc3o2)cc1` it is > 30 µM; for `COc1ccc(Cc2nc3ccccc3[nH]2)cc1` it is 1.7 µM.
The same measure, in the same setting: for `COc1ccc(Cc2nc3ccccc3[nH]2)cc1OC` the value was > 30 µM.
